HCT116 bCat-KO – primary screen for growth suppressors in beta-catenin knockout HCT116 cells (colon tumor, human) | HCT116 beta-catenin knockout viability, CellTiter-Glo, 60 h; stronger effect = lower value | viability, % at 10 µM | hit rate 1.5% among 140,000 | AID 818, 2007;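 active = viability at or under a set limit, the compound median less 4 SD, cut at about 6% in these data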;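 also: 0% = Hyamine 1622 control at 20 µM and 100% = untreated cell control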
HUVEC inhibit – inhibitors of HUVEC proliferation, primary screen, cell-based, 384-well. CellTiter-Glo luminescence, 72 h; stronger effect = lower value. viability, % at 10 µM (by protocol). hit rate 1.1% among 86,000. AID 648, 2007;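 active = viability at or below 30%; inactive = viability above 30%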;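 also: 100% = median luminescence of DMSO-only cell control wells on each plate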
H69AR inhibit – proliferation blockers of H69AR lung cancer cells, primary screen, cell-based, human, 86K library; H69AR lung tumor viability, ATP luminescence, 72 h; stronger effect = lower value; viability, % at 10 µM; hit rate 6% among 85,000;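 active = viability at or below 40%; inactive = viability above 40%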;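 also: multidrug resistant small cell line overexpressing MRP-1 efflux transporter; 100% = mean luminescence of untreated control wells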
PTK2B oligo ant – antagonists of Pyk2 self-association, primary screen, Q293 cells, FERM NanoBiT luminescence, HTS | z-score (the deposit names both 25 µM and 10 µM) | Protein-tyrosine kinase 2-beta (Homo sapiens), Q14289 | AID 1347419, 2020 | stronger effect = lower value | hit rate 0.83% among 99,000;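 active = Z-score of -3 or lower, scaled per plate to the spread of control and sample wells; inactive = z-score above -3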;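 also: negative z-score means lost luminescence so less FERM oligomerization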
Target sequence (Q14289 whole entry, looked up): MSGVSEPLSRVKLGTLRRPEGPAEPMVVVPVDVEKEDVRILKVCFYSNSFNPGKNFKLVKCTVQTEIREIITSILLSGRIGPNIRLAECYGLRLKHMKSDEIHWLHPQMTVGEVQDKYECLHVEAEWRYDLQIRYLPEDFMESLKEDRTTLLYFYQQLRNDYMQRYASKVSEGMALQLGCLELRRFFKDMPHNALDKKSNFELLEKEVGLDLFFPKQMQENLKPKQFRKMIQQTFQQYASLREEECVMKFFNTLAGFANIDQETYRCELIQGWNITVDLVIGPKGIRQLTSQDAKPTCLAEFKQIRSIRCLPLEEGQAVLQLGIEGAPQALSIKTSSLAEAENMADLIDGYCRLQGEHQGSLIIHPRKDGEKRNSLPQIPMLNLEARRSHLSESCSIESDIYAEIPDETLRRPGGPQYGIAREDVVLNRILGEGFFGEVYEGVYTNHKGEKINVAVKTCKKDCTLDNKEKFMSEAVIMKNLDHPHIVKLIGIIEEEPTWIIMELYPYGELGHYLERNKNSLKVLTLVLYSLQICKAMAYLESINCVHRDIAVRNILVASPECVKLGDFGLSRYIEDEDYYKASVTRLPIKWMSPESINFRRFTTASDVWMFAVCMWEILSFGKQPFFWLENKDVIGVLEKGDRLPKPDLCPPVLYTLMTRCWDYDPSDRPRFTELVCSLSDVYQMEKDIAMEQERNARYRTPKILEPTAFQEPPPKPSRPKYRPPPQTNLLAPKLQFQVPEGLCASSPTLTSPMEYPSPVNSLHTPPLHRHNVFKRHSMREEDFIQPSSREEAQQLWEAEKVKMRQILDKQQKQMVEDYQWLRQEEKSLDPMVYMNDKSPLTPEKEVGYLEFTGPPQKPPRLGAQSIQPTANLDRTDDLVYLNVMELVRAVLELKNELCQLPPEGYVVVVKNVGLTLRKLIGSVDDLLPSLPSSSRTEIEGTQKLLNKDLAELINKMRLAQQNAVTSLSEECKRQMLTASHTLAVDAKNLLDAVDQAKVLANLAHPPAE
Lung fibro prol – antiproliferative effect on LL 47 fibroblasts – human, LL 47 cells, CellTiter-Glo luminescence, primary screen | LL 47 human lung fibroblast viability, ATP luminescence; stronger effect = lower value | viability, % at 10 µM | hit rate 1.1% among 85,000 | AID 719, 2007;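 active = viability at or below 50% in the single dose screen; inactive = viability above 50%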;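 also: compound exposure lasted 72 h before the ATP readout; 100% = median luminescence of untreated cell-only wells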
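Times – overnight cell rest, 72 h compound treatment at 37 °C · Test system – human lung fibroblast line LL 47, low passage · Amount – 1,150 cells in each well · Controls – cell-only wells, no compound · Doses – 0.1% DMSO in all compound wells · Measured by – CellTiter-Glo luminescence · Buffer or medium – IMEM plus 15% FBS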
PTEN del growth – growth suppression of PTEN-null HCT116, primary screen, cell-based, CellTiter-Glo | hit rate 1.2% among 140,000 | viability, % at 10 µM | HCT116 PTEN-null viability, 60 h; stronger effect = lower value | AID 827, 2007;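 active = viability at or below a set limit, 4 SD under the median of all tested compounds, cut at about 3.7% in these data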;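 also: PTEN knockout HCT116 line with beta catenin targeted HCT116 as companion control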
Numbers without * were called inactive; . = no result shown. Only a selection was taken, and hits are over-represented in it overall.

SMILES	HCT116 bCat-KO	HUVEC inhibit	H69AR inhibit	PTK2B oligo ant	Lung fibro prol	PTEN del growth
Cc1ccc([N+](=O)[O-])cc1-c1[nH]c(-c2ccc(O)c(O)c2)nc1-c1ccccc1	35.2	52.3	10.4*	-0.27	80.4	27.7
O=c1c2cc3ccccc3n2cnn1Cc1ccccc1F	56.3	78.7	17.1*	-0.93	77.3	40.5
COc1ccc(C(=O)N2CCCC(c3nc(-c4cc(OC)c(OC)c(OC)c4)no3)C2)cc1 (stereo unspecified)	90.0	78.8	34.9*	-0.87	93.1	92.2
CCCCCCOc1ccc(/C(N)=N/O)cc1	95.7	79.7	35.3*	-2.68	92.2	83.3
Cc1nc2sccn2c(=O)c1CCN1CCC(=C(c2ccc(F)cc2)c2ccc(F)cc2)CC1	40.4	32.2*	48.1	.	95.2	46.1
CCOc1ccc2nc(NC3=NC(C)(C)C=C(C)N3)nc(C)c2c1	5.0*	.	.	-0.37	.	12.2
COc1ccccc1-n1cnc2cc(NCc3cccs3)ccc21	17.9	41.3	26.7*	-1.45	46.1*	15.0
O=c1cc(O)c2c(=O)n(-c3ccccc3)c3c(c2o1)CCCCCC3	94.1	.	.	.	.	103.8
Cn1c(=O)c2c(-c3ccccc3)n3c4ccccc4ncc3c2n(C)c1=O	.	69.8	37.8*	.	90.9	.
O=C(O)c1c2c(nc3ccccc13)CCCCC2	86.5	.	.	.	.	110.6
CCOC(=O)c1c(-c2cccs2)csc1NC(=O)CC(C)C	91.7	112.8	48.1	-1.86	98.9	80.8
O=S(=O)(NCCc1ccccc1)c1ccc(Cl)nc1	96.8	.	.	2.03	.	95.5
Nc1nc(SCC(=O)Nc2ccccc2Oc2ccccc2)n[nH]1	90.2	.	.	.	.	89.5
Cc1cc(C)nc(Sc2nc(Cl)nc(N(c3ccccc3)c3ccccc3)n2)n1	94.1	.	.	0.05	.	99.4
COc1ccc(-c2nnn(CCc3nn[nH]n3)n2)cc1	.	107.8	102.2	1.57	97.5	.
Cc1cc(NC(=O)c2ccc3c(c2)C(=O)N(C2CCCCC2)C3=O)no1	8.8	92.1	26.9*	-0.6	78.7	9.2
COc1ccccc1C(=O)Nc1cc2cc(Br)ccc2oc1=O	57.9	96.9	60.5	-0.13	94.9	75.3
CCOC(=O)c1nnc(-c2ccccc2)nc1Sc1ccccc1Cl	85.0	61.9	0.6*	-0.92	87.2	81.6
Nc1ccc(C(=O)OCC(=O)Nc2ccc([N+](=O)[O-])cc2C(F)(F)F)cc1	84.3	.	.	.	.	79.7
Cc1cccc(C(=O)Nc2sc(C)c(-c3ccccc3)c2C#N)c1	70.2	.	.	-0.79	.	68.9
C/C(=N\Nc1cc(-c2ccccc2)nc(-c2ccccc2)n1)c1ccc(O)c(C)c1	10.5	.	.	.	.	2.0*
Cc1cc2c(nc1C)CCCN2C[C@@H](C)O/N=C1/[C@H]2CCn3c(=O)n(-c4ccccc4)c(=O)n3[C@H]2[C@H](O)[C@@H]2O[C@H]12	62.1	.	.	.	.	68.9
COc1ccc(CSCC(=O)N/N=C/c2ccc(OCC(=O)NCc3ccco3)cc2)cc1	85.8	.	.	-0.19	.	84.4
O=C(NCCc1cccs1)C1CC(c2c(Cl)cccc2Cl)=NO1 (stereo unspecified)	26.8	.	.	.	.	20.7
C=C(c1ccc(OC)cc1)c1ccc(OC)cc1	70.8	83.3	31.7*	.	95.1	74.5
SMILES	HCT116 bCat-KO	HUVEC inhibit	H69AR inhibit	PTK2B oligo ant	Lung fibro prol	PTEN del growth
COc1ccc(C(C(=O)NC2CCCC2)N(C(=O)c2snc(-c3ccc(F)cc3)c2N)c2ccc(F)cc2)cc1 (stereo unspecified)	5.5*	.	.	0.25	.	7.4
CCc1ccc(-c2nc(CN3CCC(C(=O)N4CCN(c5ccccn5)CC4)CC3)c(C)o2)cc1	1.9*	31.3	38.7*	1.34	95.5	1.1*
COc1cccc(NC(=O)CN2CCN(c3ccc(F)cc3)CC2)c1	100.1	109.0	28.0*	2.14	95.4	90.0
Cc1oc2c(C)c3oc(=O)c4c(c3cc2c1C)CCCC4	65.8	81.1	13.6*	1.44	.	62.9
NC(=O)CN1CCN(c2nc(-c3ccc(F)cc3)cs2)CC1	87.6	91.6	91.8	1	96.4	96.9
Clc1ccc(-c2nc(NCCN3CCOCC3)c3ccccc3n2)cc1	56.9	9.6*	86.0	-0.31	89.2	44.3
C=CCn1c(=O)/c(=C/c2ccc(F)cc2)s/c1=C(\C#N)c1nnc2n1CCCCC2	56.9	69.5	39.2*	-0.6	81.4	52.4
Cc1ccc2nc(C)c(C(=O)N/N=C/c3ccccc3[N+](=O)[O-])cc2c1	64.5	.	.	0.45	.	56.3
Cc1ccc(-n2c3c(cc(C(=O)NCc4ccco4)c2=O)C(=O)CC(C)(C)C3)cc1	89.2	83.6	51.3	-0.26	96.8	94.0
O=C(CCN1CCc2ccccc2C1)c1ccc2c(c1)OCCO2	64.3	86.5	0.7*	0.62	80.2	80.3
O=C(Cc1ccc(Cl)cc1)Oc1cccc2cccnc12	4.2*	.	.	1.35	.	3.0*
CCCCOc1ccc(C(=O)C(CN2CCOCC2)c2ccccc2)cc1 (stereo unspecified)	1.9*	2.3*	1.0*	-1.21	92.3	2.0*
CCCC(=O)NC(Nc1cccc(C(F)(F)F)c1)C(Cl)(Cl)Cl (stereo unspecified)	60.0	.	.	0.21	.	53.7
Cc1cc(Nc2ccccc2)n(-c2ccccc2)n1	91.0	88.8	103.9	-0.75	94.8	89.5
O=C(Nc1cccc(Cl)c1)C1C2CCC3C(CCC21)C3(Cl)Cl (stereo unspecified)	34.4	.	.	.	.	28.4
O=C(Nc1cccc(S(=O)(=O)N2CCCCC2)c1)c1ccc2c(=O)n3c(nc2c1)CCCCC3	17.4	.	.	.	.	20.5
CC(C)C(=O)Nc1ccccc1C(=O)OCC(=O)c1ccc2c(c1)OCCO2	80.6	.	.	.	.	83.6
CCOc1ccc(N/C=C/C(=O)c2ccccc2)c([N+](=O)[O-])c1	98.8	.	.	.	.	97.5
O=C1N=c2ccccc2=C1c1sc(=S)n(CC2CCCO2)c1O (stereo unspecified)	61.0	64.9	41.9	-2.42	73.5	50.5
Cc1nc(SCC(=O)NC(C)(C#N)C2CC2)c2c(-c3cccs3)csc2n1 (stereo unspecified)	75.0	.	.	-1.92	.	61.8
C=CCOC(=O)C1=C(C)NC(SCC(=O)Nc2ccc(C)c(Cl)c2)=C(C#N)C1c1ccco1 (stereo unspecified)	4.2*	60.6	7.0*	-2.42	16.9*	14.6
N#C/C(=C/c1ccc(Sc2nc3ccccc3[nH]2)o1)c1ccccc1F	43.9	51.3	41.3	-2.61	98.2	63.1
O=C(NNc1ccccc1Br)C(O)(c1cccc(C(F)(F)F)c1)c1cccc(C(F)(F)F)c1	1.9*	.	.	.	.	2.1*
Cc1ccccc1NC(=O)CSc1ccsc1[N+](=O)[O-]	82.5	.	.	-0.16	.	96.7
CCOc1ccc(-n2nc3ccc(NC(=O)c4ccc5c(c4)OCCO5)cc3n2)cc1	87.4	41.0	13.2*	0.33	28.5*	80.0
Cc1cccc(N2CCN(C(=O)Cc3cn(C)c4ccccc34)CC2)c1C	28.6	70.6	17.8*	-0.6	88.8	25.9
CNc1ccc(Br)cc(C(=O)/C=C/c2ccc(OC)cc2)c1=O	47.5	.	.	.	.	37.3

Bioassay records as filed in PubChem BioAssay.
